In ChEMBL document CHEMBL1148550, “4-Phenyl-4-[1H-imidazol-2-yl]-piperidine derivatives, a novel class of selective delta-opioid agonists” (Bioorg Med Chem Lett, 2006) one finds Ratio Ki, Ki and EC50 data, which are given here for 26 molecules.

Experiment [1] concerns the target Opioid receptors; mu & delta (Homo sapiens) (UniProt P41143+P35372). As to the kind of experiment: Selectivity for cloned human mu opioid receptor over delta opioid receptor. It counts as protein assay.
For experiment [2], the target named is Opioid receptors; delta & kappa (Homo sapiens) (UniProt P41145+P41143). As to the kind of experiment: Selectivity for cloned human kappa opioid receptor over delta opioid receptor. It counts as protein assay.
Sequence of Opioid receptors; delta & kappa (Homo sapiens) (P41143 whole entry, looked up): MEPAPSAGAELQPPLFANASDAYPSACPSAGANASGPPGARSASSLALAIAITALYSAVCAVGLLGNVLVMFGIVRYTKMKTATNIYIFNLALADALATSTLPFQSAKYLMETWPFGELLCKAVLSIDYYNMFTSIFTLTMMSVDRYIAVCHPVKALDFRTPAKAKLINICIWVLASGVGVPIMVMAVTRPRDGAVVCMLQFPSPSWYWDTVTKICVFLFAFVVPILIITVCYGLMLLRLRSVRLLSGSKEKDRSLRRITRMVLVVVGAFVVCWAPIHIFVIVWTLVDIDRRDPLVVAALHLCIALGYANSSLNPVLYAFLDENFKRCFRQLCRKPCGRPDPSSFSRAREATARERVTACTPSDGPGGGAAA
Sequence of Opioid receptors; delta & kappa (Homo sapiens) (P41145 whole entry, looked up): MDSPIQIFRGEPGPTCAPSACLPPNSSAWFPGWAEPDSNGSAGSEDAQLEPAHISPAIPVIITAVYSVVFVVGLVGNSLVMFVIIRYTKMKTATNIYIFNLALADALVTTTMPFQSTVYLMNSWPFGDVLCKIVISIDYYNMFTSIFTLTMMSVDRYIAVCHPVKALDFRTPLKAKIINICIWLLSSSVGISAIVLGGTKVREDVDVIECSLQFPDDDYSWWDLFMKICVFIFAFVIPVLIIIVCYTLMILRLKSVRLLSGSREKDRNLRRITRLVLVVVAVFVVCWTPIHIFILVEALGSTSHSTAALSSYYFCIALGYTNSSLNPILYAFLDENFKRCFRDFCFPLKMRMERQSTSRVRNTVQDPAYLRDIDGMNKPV
Experiment [3] concerns the target T1, Delta-type opioid receptor (Homo sapiens, UniProt P41143). As to the kind of experiment: Displacement of [3H]DPDPE from cloned human delta opioid receptor. Put shortly: (§1)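 Radioligand competition binding at cloned human receptors: [³H]DAMGO for mu, [³H]DPDPE for delta, [³H]U69593 for kappa. Ki is the concentration giving half-maximal inhibition of tracer binding.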

For experiment [4], the target named is Mu-type opioid receptor (Homo sapiens, UniProt P35372). As to the kind of experiment: Displacement of [3H]DAMGO from cloned human mu opioid receptor. Summed up: as §1
Sequence of Mu-type opioid receptor (P35372 whole entry): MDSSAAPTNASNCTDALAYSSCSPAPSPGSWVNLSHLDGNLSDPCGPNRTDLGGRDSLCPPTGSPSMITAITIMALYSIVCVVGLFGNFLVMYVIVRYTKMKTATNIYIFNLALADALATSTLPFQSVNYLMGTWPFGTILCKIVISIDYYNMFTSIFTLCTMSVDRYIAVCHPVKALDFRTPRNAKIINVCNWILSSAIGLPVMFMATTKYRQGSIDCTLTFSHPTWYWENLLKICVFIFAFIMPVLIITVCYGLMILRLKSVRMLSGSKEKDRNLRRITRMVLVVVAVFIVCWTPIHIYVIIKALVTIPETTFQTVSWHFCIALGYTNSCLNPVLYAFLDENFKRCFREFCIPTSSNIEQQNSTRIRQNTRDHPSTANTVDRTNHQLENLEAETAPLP
(Displacement assays read how much labelled ligand stays bound in the presence of the test substance.)

For experiment [5], the target named is Kappa-type opioid receptor (Homo sapiens, UniProt P41145). As to the kind of experiment: Displacement of [3H]U-69593 from cloned human kappa opioid receptor. Put shortly: as §1
Sequence of Kappa-type opioid receptor (P41145 whole entry): as the sequence (P41145 whole entry, looked up) above
Experiment [6] has as its target T1, Delta-type opioid receptor. As to the kind of experiment: Agonist potency assessed by [35S]GTP-gammaS binding assay in C6 Glioma cells expressing cloned human delta opioid receptor. Format: functional, cell-based. Summed up: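 Membranes expressing human δ-opioid receptors; agonism read as percent stimulation of [³⁵S]GTPγS binding against log molar ligand concentration. pEC₅₀ derived from three-parameter logistic curve fits.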
In general terms: GTPγS resists hydrolysis and so accumulates on activated G proteins.

Where only a bound is given, the exact number is not on record here.

By Ki is commonly meant the equilibrium dissociation constant of an inhibitor or competing ligand from its target. Read a low Ki as a stronger hold on the target. As usually defined, the EC50 is the concentration needed to bring the measured effect to its halfway point. A higher EC50 goes with weaker potency.

Sequence of Opioid receptors; mu & delta (Homo sapiens) (P35372 whole entry, looked up): as the sequence (P35372 whole entry) above
Sequence of Opioid receptors; mu & delta (Homo sapiens) (P41143 whole entry, looked up): as the sequence (P41143 whole entry, looked up) above
T1 sequence (P41143 whole entry): as the sequence (P41143 whole entry, looked up) above

`O=C(Nc1ccccc1)N1CCC(c2ccccc2)(c2nccn2Cc2ccccn2)CC1`: the Ratio Ki was found to be 0.46 in experiment [1] and 0.015 in experiment [2]. Further, the Ki in experiment [3] amounted to 3070 nM; in experiment [4] it was 1420 nM; in experiment [5], 46 nM.
For `O=C(Nc1ccc(F)cc1)N1CCC(c2ccccc2)(c2nccn2Cc2ccccc2)CC1` the same measures were 12, 1.5, 97 nM, 1210 nM and 148 nM.
In the case of `COc1ccccc1NC(=O)N1CCC(c2ccccc2)(c2nccn2Cc2ccccc2)CC1`, the Ki in experiment [4] was more than 4650 nM; in experiment [5], 782 nM.
On to `c1ccc(Cn2ccnc2C2(c3ccccc3)CCN(c3nc4ccccc4s3)CC2)cc1`, for which the Ratio Ki in experiment [1] is more than 63. Besides, the Ki was 73 nM in experiment [3] and more than 4650 nM in experiment [4]. In addition, the half-maximal effective concentration (EC50) in experiment [6] was 26 nM.
Regarding `COc1cccc(NC(=O)N2CCC(c3ccccc3)(c3nccn3Cc3ccccc3)CC2)c1`, the Ki stood at 1380 nM in experiment [4] and 152 nM in experiment [5].
Take `O=C(Nc1ccccc1)N1CCC(c2ccccc2)(c2nccn2Cc2ccccc2)CC1`: the Ratio Ki in experiment [1] is more than 5.7; in experiment [2], 1.6. Further, the Ki in experiment [3] was 81 nM; in experiment [4], more than 465 nM; in experiment [5], 126 nM. In experiment [6], this molecule yielded an EC50 of 1480 nM.
As to `NC(=O)N1CCC(c2ccccc2)(c2nccn2Cc2ccccc2)CC1`, the figures for the Ratio Ki in experiment [1] and in experiment [2] were more than 51 and 3.4, respectively. Further, the inhibition constant (Ki) is 99 nM in experiment [3], more than 4650 nM in experiment [4] and 334 nM in experiment [5].
With `CC(c1ccccc1)n1ccnc1C1(c2ccccc2)CCN(C(=O)Nc2ccccc2)CC1` (configuration not stated), the figures for the Ki in experiment [4] and in experiment [5] were 497 nM and more than 465 nM, respectively.
As to `c1ccc(Cn2ccnc2C2(c3ccccc3)CCN(c3nccs3)CC2)cc1`, the values for the Ratio Ki in experiment [1] and in experiment [2] were more than 58 and 32, respectively. Moreover, the Ki is 79 nM in experiment [3], more than 4650 nM in experiment [4] and 2530 nM in experiment [5]. In experiment [6], this molecule had an EC50 of 98 nM.
Consider `O=C(Nc1ccccc1)N1CCC(c2ccccc2)(c2nccn2Cc2ccc(F)cc2)CC1`, for which the Ratio Ki is more than 23 in experiment [1] and 11 in experiment [2]. Also, the Ki in experiment [3] is 203 nM; in experiment [4], more than 4650 nM; in experiment [5], 2160 nM.
With `CCNC(=O)N1CCC(c2ccccc2)(c2nccn2Cc2ccccc2)CC1`, the Ki is more than 4650 nM in experiment [4] and 242 nM in experiment [5].
As to `NS(=O)(=O)N1CCC(c2ccccc2)(c2nccn2Cc2ccccc2)CC1`, the Ratio Ki in experiment [1] and in experiment [2] was more than 44 in each case. Also, the Ki in experiment [3] was 106 nM; in experiment [4], more than 4650 nM; in experiment [5], more than 4650 nM.
As to `O=C(Nc1ccccc1F)N1CCC(c2ccccc2)(c2nccn2Cc2ccccc2)CC1`, the Ki in experiment [4] was determined as 2520 nM; in experiment [5], 318 nM.
`O=C(Nc1ccccc1)N1CCC(c2ccccc2)(c2nccn2Cc2cccc(F)c2)CC1`: the Ratio Ki in experiment [1] is more than 36; in experiment [2] it was 15. Further, the Ki in experiment [3] is 128 nM; in experiment [4], more than 4650 nM; in experiment [5] it was 1880 nM.
Take `CN(C(=O)N1CCC(c2ccccc2)(c2nccn2Cc2ccccc2)CC1)c1ccccc1`: the Ki in experiment [4] is more than 4650 nM; in experiment [5], 397 nM.
Taken in the same sequence, the figures for `O=C(Nc1ccccc1)N1CCC(c2ccccc2)(c2nccn2Cc2ccccc2F)CC1` were 428 nM and 116 nM.
For `O=C(Nc1cccc(F)c1)N1CCC(c2ccccc2)(c2nccn2Cc2ccccc2)CC1` the same measures were more than 4650 nM and more than 4650 nM.
With `CS(=O)(=O)N1CCC(c2ccccc2)(c2nccn2Cc2ccccc2)CC1`, the Ratio Ki is more than 101 in experiment [1] and 44 in experiment [2]. The Ki in experiment [3] was 46 nM; in experiment [4], more than 4650 nM; in experiment [5] it was 2010 nM.
Taken in the same sequence, the figures for `CN1CCN(C(=O)N2CCC(c3ccccc3)(c3nccn3Cc3ccccc3)CC2)CC1` were more than 29, 5.3, 161 nM, more than 4650 nM and 858 nM.
`COc1ccc(NC(=O)N2CCC(c3ccccc3)(c3nccn3Cc3ccccc3)CC2)cc1`: the Ratio Ki in experiment [1] is more than 10. Further, the Ki in experiment [3] is 44 nM; in experiment [4], more than 465 nM.
For the molecule `Cn1c(N2CCC(c3ccccc3)(c3nccn3Cc3ccccc3)CC2)nc2ccccc21`, the Ratio Ki was 1.7 in experiment [1] and 0.29 in experiment [2]. The inhibition constant (Ki) in experiment [3] came to 138 nM; in experiment [4], 235 nM; in experiment [5] it was 40 nM.
Taken in the same sequence, the figures for `COc1cccc(Cn2ccnc2C2(c3ccccc3)CCN(C(=O)Nc3ccccc3)CC2)c1` were 15, 9, 217 nM, 3250 nM and 2060 nM.
As for `O=S(=O)(Nc1ccccc1)N1CCC(c2ccccc2)(c2nccn2Cc2ccccc2)CC1`, the Ki in experiment [3] stood at 3.2 nM; in experiment [4], 980 nM. In addition, in experiment [6], the midpoint of the response, the EC50, lay at 832 nM.
`c1ccc(Cn2ccnc2C2(c3ccccc3)CCN(c3ncccn3)CC2)cc1`: the Ratio Ki in experiment [1] was more than 258; in experiment [2], 28. Besides, the Ki in experiment [3] was 18 nM; in experiment [4] it was more than 4650 nM; in experiment [5], 505 nM. The molecule also displayed an EC50 in experiment [6] of 14 nM.
On to `O=C(Nc1ccccc1)N1CCC(c2ccccc2)(c2ncc[nH]2)CC1`, for which the results for the inhibition constant Ki in experiment [3], in experiment [4] and in experiment [5] were more than 465 nM, more than 465 nM and more than 4650 nM, respectively.
On to `O=C(Nc1ccccc1)N1CCC(c2ccccc2)(c2nccn2C(=O)c2ccccc2)CC1`, for which the figures for the Ratio Ki in experiment [1] and in experiment [2] were more than 1.2 and 0.32, respectively. Also, the inhibition constant (Ki) was 3700 nM in experiment [3], more than 4650 nM in experiment [4] and 1190 nM in experiment [5].
